In ChEMBL document CHEMBL2029238, “Contribution of phosphates and adenine to the potency of adenophostins at the IP₃ receptor: synthesis of all possible bisphosphates of adenophostin A” (J Med Chem, 2012):

Assays:
Assay type in all cases: functional, cell-based
[1] = biological target: Inositol 1,4,5-trisphosphate-gated calcium channel ITPR1 (Rattus norvegicus, UniProt P29994); experiment: Agonist activity at rat IP3R1 expressed in chicken DT40 cells assessed as induction of Ca2+ release
In short: (§1)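 DT40 cells stably expressing only rat IP3R1 loaded with Mag-fluo-4AM (20 μM, 1 h, 20 °C). Permeabilized with saponin (10 μg/mL, 4 min, 37 °C), then washed in Mg2+-free cytosol-like medium (~200 nM free Ca2+, pH 7.0). ER Ca2+ loaded with 1.5 mM Mg-ATP for 150 s before ligand addition.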

[2] = biological target: Inositol 1,4,5-trisphosphate-gated calcium channel ITPR1 (Rattus norvegicus) (UniProt P29994); experiment: Agonist activity at rat IP3R1 expressed in chicken DT40 cells assessed as Ca2+ release relative to control
In short: as §1, with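 “addition. Release measured by luminal fluorescence (ex 485/em 520 nm) as a fraction of the 1 μM ionomycin-releasable content.” for “addition.”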

[3] = biological target: Inositol 1,4,5-trisphosphate-gated calcium channel ITPR1 (Rattus norvegicus) (UniProt P29994); experiment: Agonist activity at rat IP3R1 expressed in chicken DT40 cells assessed as Ca2+ release at 50 uM relative to control

Chain of Inositol 1,4,5-trisphosphate-gated calcium channel ITPR1 (P29994 whole entry): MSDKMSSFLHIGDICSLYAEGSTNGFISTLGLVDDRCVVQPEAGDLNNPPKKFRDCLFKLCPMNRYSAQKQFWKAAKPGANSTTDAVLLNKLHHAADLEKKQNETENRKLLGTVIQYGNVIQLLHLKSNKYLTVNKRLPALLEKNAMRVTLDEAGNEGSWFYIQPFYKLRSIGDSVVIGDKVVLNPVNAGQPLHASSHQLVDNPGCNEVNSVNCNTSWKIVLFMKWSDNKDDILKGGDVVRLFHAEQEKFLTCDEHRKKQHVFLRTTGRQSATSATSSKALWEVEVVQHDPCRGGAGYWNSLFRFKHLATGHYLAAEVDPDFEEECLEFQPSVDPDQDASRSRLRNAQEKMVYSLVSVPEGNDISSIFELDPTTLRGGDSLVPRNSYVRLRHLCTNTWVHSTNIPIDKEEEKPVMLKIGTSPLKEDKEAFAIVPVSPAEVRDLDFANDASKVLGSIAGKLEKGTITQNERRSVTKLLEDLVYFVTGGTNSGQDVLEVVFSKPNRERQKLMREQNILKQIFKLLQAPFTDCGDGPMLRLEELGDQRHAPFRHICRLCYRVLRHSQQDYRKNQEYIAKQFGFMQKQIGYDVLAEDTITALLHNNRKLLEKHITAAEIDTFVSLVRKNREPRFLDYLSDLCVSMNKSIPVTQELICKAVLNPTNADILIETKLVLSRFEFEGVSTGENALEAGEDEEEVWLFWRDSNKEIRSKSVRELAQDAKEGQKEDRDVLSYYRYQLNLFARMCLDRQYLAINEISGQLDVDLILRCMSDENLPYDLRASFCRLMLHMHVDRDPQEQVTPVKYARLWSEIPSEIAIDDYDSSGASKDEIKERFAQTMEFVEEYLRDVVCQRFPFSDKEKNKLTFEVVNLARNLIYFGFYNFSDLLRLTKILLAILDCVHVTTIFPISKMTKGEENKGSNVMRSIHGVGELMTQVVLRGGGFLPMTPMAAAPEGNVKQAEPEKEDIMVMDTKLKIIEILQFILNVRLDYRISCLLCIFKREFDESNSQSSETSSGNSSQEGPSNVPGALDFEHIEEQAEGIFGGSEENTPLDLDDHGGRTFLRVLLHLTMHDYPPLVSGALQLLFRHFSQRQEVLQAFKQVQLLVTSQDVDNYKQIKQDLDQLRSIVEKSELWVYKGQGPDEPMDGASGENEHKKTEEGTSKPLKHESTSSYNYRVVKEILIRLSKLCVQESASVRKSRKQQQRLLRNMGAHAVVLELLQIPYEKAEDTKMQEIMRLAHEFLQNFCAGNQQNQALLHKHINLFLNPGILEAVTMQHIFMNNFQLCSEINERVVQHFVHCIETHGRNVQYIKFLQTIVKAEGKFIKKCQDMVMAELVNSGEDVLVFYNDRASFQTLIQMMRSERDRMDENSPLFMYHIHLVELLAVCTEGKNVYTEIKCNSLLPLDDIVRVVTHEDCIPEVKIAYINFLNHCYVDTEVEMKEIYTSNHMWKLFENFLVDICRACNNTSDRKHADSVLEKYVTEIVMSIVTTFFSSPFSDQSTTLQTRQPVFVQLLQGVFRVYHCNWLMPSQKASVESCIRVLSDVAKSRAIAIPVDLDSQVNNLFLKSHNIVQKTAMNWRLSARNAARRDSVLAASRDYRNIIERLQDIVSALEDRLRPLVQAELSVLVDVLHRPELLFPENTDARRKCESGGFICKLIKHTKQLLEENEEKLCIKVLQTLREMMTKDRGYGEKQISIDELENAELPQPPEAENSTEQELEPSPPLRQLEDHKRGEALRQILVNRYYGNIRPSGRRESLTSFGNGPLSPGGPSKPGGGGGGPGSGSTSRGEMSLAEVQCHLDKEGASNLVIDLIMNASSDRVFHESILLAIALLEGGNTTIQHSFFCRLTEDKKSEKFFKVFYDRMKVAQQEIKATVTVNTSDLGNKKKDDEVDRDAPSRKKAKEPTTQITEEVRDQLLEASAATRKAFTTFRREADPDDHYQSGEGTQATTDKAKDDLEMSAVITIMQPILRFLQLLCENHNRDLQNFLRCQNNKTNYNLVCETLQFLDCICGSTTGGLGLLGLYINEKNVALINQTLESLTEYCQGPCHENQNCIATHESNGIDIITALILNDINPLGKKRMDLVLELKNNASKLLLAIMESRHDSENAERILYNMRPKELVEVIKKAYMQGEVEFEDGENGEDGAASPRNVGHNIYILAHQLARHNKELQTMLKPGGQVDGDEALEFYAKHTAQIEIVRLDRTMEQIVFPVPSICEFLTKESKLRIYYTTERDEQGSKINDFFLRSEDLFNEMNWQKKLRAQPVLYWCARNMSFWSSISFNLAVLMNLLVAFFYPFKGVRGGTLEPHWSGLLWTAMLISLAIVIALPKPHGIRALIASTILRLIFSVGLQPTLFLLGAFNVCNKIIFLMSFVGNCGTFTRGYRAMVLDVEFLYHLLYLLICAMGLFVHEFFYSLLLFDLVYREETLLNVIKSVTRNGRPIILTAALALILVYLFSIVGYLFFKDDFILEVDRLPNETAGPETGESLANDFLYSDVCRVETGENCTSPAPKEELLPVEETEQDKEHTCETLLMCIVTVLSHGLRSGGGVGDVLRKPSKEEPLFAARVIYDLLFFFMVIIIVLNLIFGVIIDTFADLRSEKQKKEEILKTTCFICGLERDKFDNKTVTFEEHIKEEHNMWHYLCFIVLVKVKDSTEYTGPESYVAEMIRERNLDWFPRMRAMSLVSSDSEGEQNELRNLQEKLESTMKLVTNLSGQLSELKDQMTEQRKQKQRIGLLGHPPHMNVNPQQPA

| SMILES | EC50 [1] | Activity [2] | Activity [3] |
| --- | --- | --- | --- |
| Nc1ncnc2c1ncn2[C@@H]1O[C@H](CO)[C@@H](O[C@H]2O[C@H](CO)[C@@H](O)[C@H](OP(=O)(O)O)[C@H]2O)[C@H]1OP(=O)(O)O |  |  | 8% |
| O=P(O)(O)O[C@H]1[C@H](OP(=O)(O)O)[C@@H](O)C(O)O[C@@H]1CO (stereo not given in full) | 25.2 µM | 72% |  |
| Nc1ncnc2c1ncn2[C@@H]1O[C@H](CO)[C@@H](O[C@H]2O[C@H](CO)[C@@H](OP(=O)(O)O)[C@H](O)[C@H]2O)[C@H]1OP(=O)(O)O | 53 µM |  | 53% |

Further compounds by falling EC50 [1], results first:

| EC50 [1] | Activity [2] | Activity [3] | SMILES |
| --- | --- | --- | --- |
| 8.63 µM | 73% |  | O=P(O)(O)O[C@@H]1[C@@H](O)[C@H](O)[C@H](O)[C@H](O)[C@H]1OP(=O)(O)O |
| 0.107 µM | 67% |  | Nc1ncnc2c1ncn2[C@@H]1O[C@H](CO)[C@@H](O[C@H]2O[C@H](CO)[C@@H](OP(=O)(O)O)[C@H](OP(=O)(O)O)[C@H]2O)[C@H]1O |
| 0.0028 µM |  |  | Nc1ncnc2c1ncn2[C@@H]1O[C@H](CO)[C@@H](O[C@H]2O[C@H](CO)[C@@H](OP(=O)(O)O)[C@H](OP(=O)(O)O)[C@H]2O)[C@H]1OP(=O)(O)O [ADENOPHOSTIN A] |
